Here are results for 8 substances from PMC2213236 (The Journal of Experimental Medicine, 2005).

One series has as its system HLA DRB1*0404. As to the kind of experiment: HLA DR binding. The arrangement: species or system human. The following applies: compared with the serine-substituted homologue.
Series [1] is described as follows: Formation and reduction of the vicinal disulfide bond. It counts as physicochemical. The following applies: MS, unpublished data.
The subject of series [2] is proinsulin-specific CD4^+ T cell clones from two healthy HLA DR4^+ donors. As to the kind of experiment: Proliferation of proinsulin-specific CD4+ T cell clones from healthy donors. It counts as cell-based, human. Particulars: 13 clones from two healthy HLA DR4^+ donors (6 and 7 clones); unpublished data.
Series [3] concerns human CD4^+ T cell clones to proinsulin. The format is cell-based. The following applies: for stimulation of clones by insulin and proinsulin: titrated from 1 μM to 0.1 nM, mean of triplicates ± SEM. An outline of the steps: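 Clones were cultured in triplicate in IMDM with 5% pooled human serum and irradiated APCs (autologous or HLA-matched PBMCs at 20 Gy, or EBV B-cell lines at 50 Gy). Insulin or proinsulin was used at 10 μg/ml, with anti-HLA DR mAb at 5 μg/ml where indicated. RP-HPLC fractions were tested at 1/400. After 2 d, 3H-thymidine (0.5 μCi/well, 18 h) was added; β-scintillation; mean ± SEM of triplicates.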

The test system of the next series is murine T cells. Particulars: first 14 amino acids of the A-chain of bovine insulin; cited from earlier work.
A further series has as its system human T cells. The following applies: first 14 amino acids of the A-chain of bovine insulin; cited from earlier work.

As to KRGIVEQC-CTSISSL (disulfide), the “effect of the vicinal disulfide bond on binding to HLA DR4” value in the series with HLA DRB1*0404 was “did not alter binding to HLA DR4”. For the same substance, in series [1] (dithiothreitol treatment, mass increased by 2 Dltons), the “effect of dithiothreitol on the vicinal disulfide bond” value is on record as “reduced the vicinal disulfide bond”.

Consider KRGIVEQCCTSICSL [KR-A1-13], for which the “clones proliferating in response to peptide” value in series [2] is reported as “none”.

Take “S-6: serine substituted for the cysteine at A6”: in series [3] (S-6 peptide in similar experiments, unpublished data), the “proliferation of T cell clones to RP-HPLC fractions” value is “No fractions stimulated proliferation”.

Consider “proinsulin: Recombinant human proinsulin produced in-house, shown to be folded correctly and free of endotoxin”, for which, in series [3], the “stimulation of clones by insulin and proinsulin” value is recorded as “stimulated the clones equally”.

Take “S-11: analogue peptide with serine substituted for cysteine at position A11 (KRGIVEQSSTSISSL)”: the “effect of TCEP reduction on ability to stimulate the clones” value in series [3] (S-11 peptide (1 μM) treated with the disulfide-reducing agent TCEP) was “abolished the ability of S-11 to stimulate the clones”. In series [1] (S-11 peptide in culture medium), the “formation of the vicinal disulfide bond” value is “within minutes”.

KRGIVDQCCTSICSL: the “potency relative to the human homologue (fold less potent)” value in series [3] (mouse vs human insulin A1-13, 50—0.05 μM peptide) is given as ~10 -fold less potent.

Consider “insulin: clinical grade recombinant insulin”, for which the “HLA DR dependence of the response to insulin” value in series [3] (clinical grade recombinant insulin 10 μg/ml, anti-HLA DR mAb 5 μg/ml) is reported as “HLA DR dependent”. For the same substance, the “stimulation of clones by insulin and proinsulin” value in series [3] was “stimulated the clones equally”.

Consider GIVEQCCASVCSLY, for which the “recognition by T cells after immunization” value in the series with murine T cells and with human T cells was “recognized” throughout.
